From article PMC2847151 (Neurogenetics, 2009)

Assays:
Med25 expression = assay: Med25 qRT-PCR expression in sciatic nerve of treated Pmp22 transgenic; assay type: in vivo, rat
How it was run: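 Pmp22-transgenic rats received a progestin diet (20 mg/kg), a progesterone-receptor antagonist, or placebo (12, 12 and 8 animals). RNA was Trizol-extracted from sciatic nerve. Med25 was quantified by TaqMan qRT-PCR with unlabelled forward/reverse primers and a 5′-FAM probe, in triplicate, normalised to 18S rRNA run in parallel. Runs were repeated with GAPDH as the internal control.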

Pmp22 expression = conditions: peripheral nerves of Pmp22 transgenic rats; ref [31]; cited from earlier work
Pmp22 transgenic rats = conditions: progesterone antagonist, ref [31]; cited from earlier work
[1] = test system: SH3 domain of the Src-family kinase Lck (LckSH3); assay: Fluorescence titration binding of synthetic MED25 peptides to Lck SH3; conditions: AblSH3 vs LckSH3
[2] = biological target: SH3 domain of Abl (AblSH3) (Homo sapiens, UniProt P00519); assay: Fluorescence titration binding of synthetic MED25 peptides to Abl SH3
[3] = biological target: SH3 domain of the Src-family kinase Lck (LckSH3) (Homo sapiens, UniProt P06239); assay: Fluorescence titration binding of synthetic MED25 peptides to Lck SH3
Chain of SH3 domain of the Src-family kinase Lck (LckSH3) (Homo sapiens, UniProt P06239) (P06239 61-121 limits assumed): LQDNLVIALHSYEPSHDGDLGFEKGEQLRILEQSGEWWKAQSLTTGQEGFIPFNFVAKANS

Chain of SH3 domain of Abl (AblSH3) (P00519 61-121 limits assumed): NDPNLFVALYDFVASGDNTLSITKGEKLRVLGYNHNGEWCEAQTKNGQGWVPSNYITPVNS

For `CN(C)c1ccc([C@H]2C[C@]3(C)[C@@H](CC[C@]3(O)CCCO)[C@@H]3CCC4=CC(=O)CCC4=C32)cc1` [onapristone], the “Med25 expression after treatment” value (Med25 expression; Pmp22^++/+ rats, onapristone) is listed as “no significant reducing effect”, the Pmp22 expression (Pmp22 expression) is listed as “decreases its expression” and the phenotype (Pmp22 transgenic rats) is listed as “improvement of the phenotype”.

In the case of `CC(=O)[C@H]1CC[C@H]2[C@@H]3CCC4=CC(=O)CC[C@]4(C)[C@H]3CC[C@]12C` [progesterone], the “Med25 expression after treatment” value (Med25 expression; Pmp22^++/+ male rats, progesterone 20 mg/kg diet) is listed as “further increase of the Med25 expression” and the Pmp22 expression (Pmp22 expression) is listed as “increases Pmp22 expression”.

In the case of “Ac-QLPPGPPGAPKPPPAS-NH2 [wild-type MED25, Ac-QLPPGPPGAPKPPPAS-CONH2]”, the “binding affinity Abl SH3 compared with Lck SH3 (specificity)” value [1] is reported as “significantly stronger to Abl than to Lck”.

In the case of “Ac-QLPPGPPGVPKPPPAS-NH2 [mutant, Ac-QLPPGPPGVPKPPPAS-CONH2]”, the Kd [2] is reported as 2.91 ± 0.66 µM, the “affinity for Abl SH3, effect of mutation” value ([2]; mutant vs wild-type peptide) is reported as “almost unaltered by the mutation” and the Kd [3] is reported as 5.38 ± 1.05 µM. For the same compound, the “binding affinity Abl SH3 compared with Lck SH3 (specificity)” value [1] was “very similar affinity”.
